Test [1] concerns Rodentolepis nana. The test can be described thus: Anthelmintic activity against Hymenolepis nana infected in CF1 mouse assessed as clearance of worm burden assessed as clearance of worm burden at 0.2% dosed through diet for 4 days dosed 16 days post infection by press-plate technique. The format is functional. In a few lines:
(§1)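 Primary oral mouse screen. Compound was given mixed in the diet. Tapeworm (taeniacidal) and N. dubius nematode activity were each scored as percent clearance of worms.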

In test [2] the test system is gastrointestinal nematodes (Ovis aries). Description: Anthelmintic activity against gastrointestinal nematodes infected in sheep assessed as reduction of fecal egg count at 50 mg/kg, po measured up to 7 days relative to control. Also noted: scale not given: the % may be the effect or the level left.
Another test deals with Moniezia. The test can be described thus: Anthelmintic activity against Moniezia sp. infected in sheep assessed as reduction of fecal egg count. It counts as functional.
A further test relates to Taenia pisiformis. The test can be described thus: Anthelmintic activity against Taenia pisiformis infected in dog assessed as reduction of fecal egg count. It counts as functional, organism-based.
Test [3] concerns Heligmosomoides polygyrus. The test can be described thus: Nematocidal activity against Nematospiroides dubius infected in CF1 mouse assessed as clearance of worm burden at 0.2% dosed through diet for 4 days dosed 16 days post infection by press-plate technique. It counts as functional. In a few lines: as §1
Test [4] relates to Heligmosomoides polygyrus. The test can be described thus: Nematocidal activity against Nematospiroides dubius infected in CF1 mouse assessed as clearance of worm burden at 0.03% dosed through diet for 4 days dosed 16 days post infection by press-plate technique. It counts as functional, organism-based. In a few lines:
as §1

Test [5] relates to Rodentolepis nana. Description: Anthelmintic activity against Hymenolepis nana infected in CF1 mouse assessed as clearance of worm burden at 0.03% dosed through diet for 4 days dosed 16 days post infection by press-plate technique. It counts as functional, organism-based. In outline: as §1
For test [6], the system named is gastrointestinal nematodes (Ovis aries). The test can be described thus: Anthelmintic activity against gastrointestinal nematodes infected in sheep assessed as reduction of fecal egg count at 25 mg/kg, po measured up to 7 days relative to control. Also noted: scale not given: the % may be the effect or the level left.
For test [7] the test system is unchanged. Description: Anthelmintic activity against gastrointestinal nematodes infected in sheep assessed as reduction of fecal egg count at 200 mg/kg, po measured up to 7 days relative to control. Set-up: scale not given: the % may be the effect or the level left.
The test system is the same in test [8]. Description: Anthelmintic activity against gastrointestinal nematodes infected in sheep assessed as reduction of fecal egg count at 43 mg/kg, po measured up to 7 days relative to control. Set-up: scale not given: the % may be the effect or the level left.

Calls of active or inactive are those of the source. No cut-off for these calls is given here.

`Cl.S=C=Nc1ccc2[nH]c(-c3ccccn3)nc2c1`: the Activity with Rodentolepis nana [1] worked out at 75%; in test [2] it was 95%.

In the case of `S=C=Nc1ccc2[nH]c(-c3ccccn3)nc2c1` [listing 1 of 2 here], the outcome (in the test on Moniezia; with Taenia pisiformis; in test [3]) was inactive.

As for `Cc1ccnc(-c2nc3cc(N=C=S)ccc3[nH]2)c1`, the Activity in the test on Rodentolepis nana [1] amounted to 25%; in [2], 0%. Besides, the outcome in [3] was inactive.

Consider `S=C=Nc1ccnc(-c2nc3ccccc3[nH]2)c1`, for which the results for the Activity (in the test on Rodentolepis nana [1]; in [2]) were 50% and 0%, respectively. Also, the outcome in test [3] was inactive.

For the compound `S=C=Nc1ccnc(-c2nc3cc(N=C=S)ccc3[nH]2)c1`, the Activity (in the test on Rodentolepis nana [1]; in test [2]) was 0% each time. Further, in [3], the outcome was inactive.

On to `S=C=Nc1ccc2[nH]c(-c3ccncc3)nc2c1`, for which the Activity (in the test on Rodentolepis nana [1]; in test [2]) was 0% each time. In addition, the result in test [3] was inactive.

Consider `Cc1ccc(S(=O)(=O)O)cc1.S=C=Nc1ccc2[nH]c(-c3ccccn3)nc2c1`, for which the figures for the Activity (in the test with Rodentolepis nana [1]; in test [2]) were 100% and 0%, respectively.

Regarding `c1ccc(-c2nc3ccccc3[nH]2)cc1`, the Activity with Rodentolepis nana [1] was 25%; in test [2] it was 17%. The outcome in test [3] was inactive.

As to `CCCCc1ccc2[nH]c(NC(=O)OC)nc2c1`, the outcome (in test [4]; in the test with Rodentolepis nana [5]) was Active.

Regarding `c1ccc(-c2nc3ccccc3[nH]2)nc1`, the figures for the Activity (with Rodentolepis nana [1]; in test [2]) were 0% and 28%, respectively. Further, the outcome in test [3] was inactive.

As to `COc1ccnc(-c2nc3cc(N=C=S)ccc3[nH]2)c1`, the results for the Activity (in the test with Rodentolepis nana [1]; in test [2]) were 75% and 0%, respectively. The result in test [3] was inactive.

Turning to `S=C=Nc1cc2nc(-c3ccccn3)[nH]c2cc1Cl`, the Activity is 50% with Rodentolepis nana [1] and 15% in test [2]. For the same compound, in test [3], the result was inactive.

On to `S=C=Nc1cccc2[nH]c(-c3ccccn3)nc12`, for which the Activity in the test with Rodentolepis nana [1] is 25%; in test [2] it was 83%. Besides, the result in test [3] was inactive.

As for `Cc1cccc(-c2nc3cc(N=C=S)ccc3[nH]2)n1`, the Activity in the test on Rodentolepis nana [1] worked out at 75%; in test [2], 52%. For the same compound, the outcome in [3] was inactive.

Consider `S=C=Nc1ccc2[nH]c(-c3ccccn3)nc2c1` [listing 2 of 2 here], for which the Activity in the test with Rodentolepis nana [1] is listed as 100%; in [2], 100%; in [6], 11%; in test [7], 100%.

As to `S=C=Nc1ccc2[nH]c(-c3cc(Cl)ccn3)nc2c1`, the Activity in the test on Rodentolepis nana [1] is listed as 75%; in test [2], 0%. The result in test [3] was inactive.

In the case of `Cn1c(-c2cccc[n+]2C)nc2cc(N=C=S)ccc21.[I-]`, the Activity in the test on Rodentolepis nana [1] was 0%. In addition, the result in [3] was inactive.

Consider `[O-][n+]1ccccc1-c1nc2cc(N=C=S)ccc2[nH]1`, for which the results for the Activity (in the test on Rodentolepis nana [1]; in test [8]) were 100% and 9%, respectively. Moreover, in test [3], the result was inactive.

Take `S=C=Nc1ccc2[nH]c(-c3ccccc3)nc2c1`: the Activity worked out at 100% in the test on Rodentolepis nana [1] and 0% in test [2]. In addition, the outcome in test [3] was inactive.

Consider `S=C=Nc1ccc2[nH]c(-c3cccnc3)nc2c1`, for which the Activity is given as 100% with Rodentolepis nana [1] and 71% in test [7]. Also, the outcome in test [3] was inactive.

For the compound `S=C=Nc1ccc2[nH]c(-c3cscn3)nc2c1`, the figures for the Activity (with Rodentolepis nana [1]; in test [3]) were 100% and 90%, respectively.

The record behind these values is ChEMBL document CHEMBL3244105, “Antiparasitic agents. 3. Synthesis and anthelmintic activities of novel 2-pyridinyl-5-isothiocyanatobenzimidazoles” (1979).
